# Measured values as given in ChEMBL document CHEMBL1926586, “A new class of antimalarial dioxanes obtained through a simple two-step synthetic approach: rational design and structure-activity relationship studies” (J Med Chem, 2011).
# Legend:
# Plasmodium falciparum [1] = assay: Antimalarial activity against chloroquine-sensitive Plasmodium falciparum D10 infected in human type A-positive red blood cells assessed as parasite lactate dehydrogenase activity after 72 hrs by spectrophotometric analysis; type: functional, organism-based; conditions: D10, 72 h
# Outline: (§1)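 Parasites were cultured in human type A-positive red blood cells at 5% hematocrit. Medium was RPMI 1640 with 1% AlbuMax, 0.01% hypoxanthine, 20 mM Hepes and 2 mM glutamine. Cultures were held at 37 °C under 1% O2, 5% CO2, 94% N2. Compounds were dissolved in water or DMSO, then diluted in medium. Values are mean ± SD of three experiments in duplicate.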
# [2] = Therapeutic index, ratio of IC50 for human HMEC1 cells to IC50 for chloroquine-resistant Plasmodium falciparum W2; type: cell-based; conditions: read-out: Ratio IC50
# [3] = Cytotoxicity against human HMEC1 cells after 72 hrs by MTT assay; type: cell-based; conditions: HMEC-1, 72 h
# Plasmodium falciparum [4] = assay: Antimalarial activity against chloroquine-resistant Plasmodium falciparum W2 infected in human type A-positive red blood cells assessed as parasite lactate dehydrogenase activity after 72 hrs by spectrophotometric analysis; type: functional, organism-based; conditions: W2, 72 h; outline: as §1
Compound,IC50 (Plasmodium falciparum [1]) [µM],selectivity ratio [2],IC50 [3] [µM],IC50 (Plasmodium falciparum [4]) [µM]
CCCC[C@@]1(C)C[C@H](C(=O)OC)[C@](CCCC)(OC)OO1 (mixture of isomers),2.6,90,167,1.3
CCCC[C@]1(C)C[C@H](C(=O)OC)[C@](CCCC)(OC)OO1 (mixture of isomers),4.2,,,1.5
CCCCC1(CCCC)C[C@H](C(=O)OC)[C@@](CCCC)(OC)OO1 (racemic),2.3,,,1.2
CC[C@@]1(OC)OOC(C)(C)C[C@@H]1C(=O)OC (mixture of isomers),> 30,,,> 30
CC/C=C/[C@H](CC)C[C@@]1(C)C[C@@H](CC)[C@@H](CC(=O)OC)OO1 [PLAKORTIN],0.9,,,0.4
CCCC[C@@]1(C)C[C@H](C(=O)OC)[C@@](C)(OC)OO1 (mixture of isomers),17.7,,,6.4
CCCC[C@]1(C)C[C@H](C(=O)OC)[C@](C)(OC)OO1 (mixture of isomers),8.5,,,4.9
CCCC[C@]1(C)C[C@H](C(=O)OC)[C@@](CCCC)(OC)OO1 (mixture of isomers),12.3,,,5
CCCC[C@@]1(C)C[C@H](C(=O)OC)[C@](C)(OC)OO1 (mixture of isomers),12.6,,,11.8
CCCCC1(CCCC)C[C@H](C(=O)OC)[C@](C)(OC)OO1 (mixture of isomers),7.4,,,2.5
CCCC[C@@]1(OC)OOC(C)(C)C[C@@H]1C(=O)OC (mixture of isomers),3.7,90,> 384,1.5
CCCC[C@]1(OC)OOC(C)(C)C[C@@H]1C(=O)OC (mixture of isomers),> 30,,,> 30
COC(=O)[C@H]1CC(C)(C)OO[C@@]1(C)OC (mixture of isomers),> 30,,,> 30
CCCCC1(CCCC)C[C@H](C(=O)OC)[C@@](C)(OC)OO1 (mixture of isomers),2.6,90,98.3,0.8
CCCC[C@]1(C)C[C@H](C(=O)OC)[C@@](C)(OC)OO1 (mixture of isomers),17.7,,,8.4
CCCCC1(CCCC)C[C@H](C(=O)OC)[C@](CCCC)(OC)OO1 (mixture of isomers),2.9,90,108,1.2
